SIRT5 block = blocks human SIRT5 desuccinylation of peptide; Q9NXA8; Purified SirT5, succinyl-peptide AMC, trypsin-coupled fluorescence; inhibition, % at 15 µM; 1.1% of 330,000 active; AID 652115; in the data active means inhibition above about 15%; inconclusive means no clear call, values can overlap the other calls
Target sequence (Q9NXA8 whole entry, looked up): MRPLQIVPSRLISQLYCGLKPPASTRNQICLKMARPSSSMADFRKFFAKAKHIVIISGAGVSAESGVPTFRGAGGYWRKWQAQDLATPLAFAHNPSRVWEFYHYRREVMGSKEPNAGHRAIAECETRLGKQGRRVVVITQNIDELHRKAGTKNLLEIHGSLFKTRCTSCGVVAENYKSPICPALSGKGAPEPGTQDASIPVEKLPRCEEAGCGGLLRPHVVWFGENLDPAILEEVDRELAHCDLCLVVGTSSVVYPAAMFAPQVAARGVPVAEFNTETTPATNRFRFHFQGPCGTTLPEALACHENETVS
ARNT-TACC3 inh = disrupts binding between human ARNT and TACC3; inhibition, % at 9.99 µM; Q9Y6A5; 0.66% of 390,000 active; AlphaScreen His-ARNT PAS-B/GST-TACC3 binding, luminescence; TACC3 fragment carries E629A point mutation;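 active means mean inhibition of replicates at least 50% and at least half of replicates each reaching 50%; inconclusive means half or more replicates reach 50% but mean below 50%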;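 further: 0% = complete ARNT plus TACC3 wells and 100% = ARNT alone without TACC3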
FN deposit inh = fibronectin deposition inhibition. AH1F fibroblasts, Alexa488-fibronectin deposition fluorescence, overnight. inhibition, % at 12.6 µM. 0.086% of 350,000 active;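 active means mean inhibition across replicates of 30% or more, regardless of how many single replicates reach that level; inconclusive means mean under 30% yet at least half of replicates reach 30%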;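 further: positive control wells lacked labelled fibronectin entirely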
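Assay system: AH1F fibroblasts assembling fluorescent fibronectin matrix; Amount: 10000 AH1F cells per well; Buffer or medium: DMEM, 2% serum; Probe or stimulus: Alexa488-fibronectin, 24 nM final in well; Doses: single compound dose, delivered by pin transfer; Incubation: 1 h adhesion, overnight exposure; Measured by: fluorescence 485/525 nm; Read-out: fibronectin deposition inhibition.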
XiGFP reactiv = activators of X-chromosome reactivation in mouse fibroblasts. XiGFP mouse fibroblasts, % GFP-positive cells imaging, 3 d; cells co-treated with 5-aza-dC sensitizer; scaled so ellipticine positive control = 100%. activation, % at 7.58 µM. 0.055% of 360,000 active. AID 743238;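 active means mean normalized replicate activation at least 10% and every replicate at or above 10%; inconclusive means only one of the two criteria met; inactive means mean below 10% and not all replicates reach 10%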;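 further: 0% = median of on-plate neutral control wells and 100% = ellipticine 6 µM median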
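Material: SV40-immortalized XiGFP fibroblast cells, line 68-5-11 | Buffer or medium: DMEM containing 5-aza-dC | Dosing: One concentration, pinned | Times: 3 d treatment, 15 min room-temperature fixation | Controls: Ellipticine 6 µM positive control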
FGF22 binding = FGF22 (human) thermal shift binding. Q9HCT0. recombinant FGF22 thermal shift, SYPRO orange fluorescence; percent of sucrose octasulfate shift, DMSO zero. activity (Tm shift, normalised), % at 9.99 µM. 1.5% of 340,000 active;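 active means mean Tm shift, scaled 0 neutral to 100 positive control, at about 1.3% or above, every replicate too, limit read from the data; inconclusive means no clear call, values can overlap the other calls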
Target sequence (Q9HCT0 whole entry, looked up): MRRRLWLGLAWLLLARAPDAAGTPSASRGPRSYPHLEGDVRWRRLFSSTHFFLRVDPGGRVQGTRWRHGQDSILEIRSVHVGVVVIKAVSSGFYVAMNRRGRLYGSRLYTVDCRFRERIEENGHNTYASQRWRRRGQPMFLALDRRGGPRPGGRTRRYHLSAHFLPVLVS
DENV2 CPE rescue = inhibitors of DENV2 cytopathic effect; DENV2-infected cells, cytopathic effect rescue, plate reader; CPE inhibition, % at 9.99 µM; 1.7% of 350,000 active; AID 651640; in the data active means CPE inhibition above about 20%, passing the limit was not always enough; inconclusive means no clear call, values can overlap the other calls; tested in BHK-21 cells;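 further: 0% = median of neutral control wells and 100% = median of positive control wells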
* marks the source's active call; other numbers are inactive results; ? = inconclusive; . = not tested or not shown. Most compounds without a hit are left out; they make up all but 3.8% or so of the library.

SMILES | SIRT5 block | ARNT-TACC3 inh | FN deposit inh | XiGFP reactiv | FGF22 binding | DENV2 CPE rescue
O=C(O)c1ccccc1NS(=O)(=O)c1cccc(NS(=O)(=O)c2cc(Br)ccc2Br)c1 | 5 | -1 | 0 | 0 | . | -6
O=C(c1cccnc1)N1C[C@@H]2[C@H](c3ccccc31)[C@@H](CO)N2CC1CCCC1 | -1 | -6 | 3 | 0 | 0 | -10
CO[C@@H]1CN(C)C(=O)c2ccc(NC(=O)C3CCCCC3)cc2OC[C@@H](C)N(Cc2cccnc2)C[C@H]1C | 6 | 1 | 10 | 0 | 0 | 18
COC(=O)c1c(NC(=O)Cc2ccccc2)sc(C)c1C | -4 | -3 | . | . | . | .
COc1cc2ccccc2cc1C(=O)OCC(=O)NC1CCS(=O)(=O)C1 (centres undefined) | 7 | -2 | 4 | 0 | 43* | -3
Cn1c(N)c(C(=O)COC(=O)Cc2ccc(Cl)c(Cl)c2)c(=O)n(C)c1=O | 1 | -4 | -15 | 1 | 0 | 57*
CO[C@@H]1CN(C)C(=O)c2ccc(NS(C)(=O)=O)cc2OC[C@H](C)N(Cc2ccccc2)C[C@@H]1C | . | . | . | 1 | . | .
CC(=O)N1[C@H](CO)[C@H]2c3ccccc3N(S(=O)(=O)c3ccc(F)cc3)C[C@H]21 | . | 3 | . | 0 | . | .
C/C=C/c1ccc([C@H]2[C@@H](CO)N3C(=O)CN(S(=O)(=O)c4cccc(F)c4)C[C@@H]23)cc1 | 0 | . | . | 0 | . | 43*
Cc1cc(C)cc(NC(=O)Cn2nnc(C(=O)NCc3cccs3)c2N)c1 | -3 | 5 | -14 | 0 | 0 | 27*
C[C@H](CO)N1C[C@H](C)[C@@H](CN(C)C(=O)C2CC2)Oc2cc(C#Cc3ccccc3)ccc2S1(=O)=O | 0 | -1 | -9 | 0 | 1 | 174*
O=C(COC(=O)c1ccc2c(c1)C(=O)N(c1cccc3ncccc13)C2=O)c1ccc(Cl)cc1 | -2 | . | -6 | 0 | 44* | 6
CC(=O)OC1CCC2(C)C(CCC3C2CC(=NO)C2(C)C(C(C)OC(C)=O)CCC32)C1 (centres undefined) | 2 | 2 | 0 | 0 | 0 | 0
COc1cccc([C@@H]2CC=C(C(=O)O)[C@H](c3ccc(C)cc3)N2S(=O)(=O)c2ccc(C)cc2)c1 | 1 | 1 | -2 | 0 | 0 | -5
COc1ccc(S(=O)(=O)N[C@H]2C=C[C@H](CC(=O)NCCc3ccncc3)O[C@H]2CO)cc1 | -1 | 11 | 1 | 0 | 0 | -7
COc1ccc(NC(=O)N2C[C@@H](O)COC[C@H]3O[C@H](CC(=O)NCc4ccncn4)CC[C@@H]32)cc1 | -3 | -12 | -8 | 0 | 0 | -6
CCCNC(=O)N1CC2(CCN(CC3CCCC3)CC2)c2c([nH]c3cc(OC)ccc23)[C@H]1CO | 2 | . | . | 0 | 0 | 0
C[C@@H]1CN([C@@H](C)CO)C(=O)Cc2cc(NC(=O)Cc3ccccc3)ccc2O[C@@H]1CN(C)Cc1ccc(Cl)c(Cl)c1 | 14 | 4 | . | 0 | 0 | 66*
Cc1ccc(C2=C(O)C(=O)C(c3ccc(C)cc3)=C(O)C2=O)cc1 | -1 | 5 | -5 | 0 | 0 | 56*
CC(C)c1onc(C(=O)N2CCN(C(c3ccccc3)c3ccccc3)CC2)c1[N+](=O)[O-] | -3 | . | 15 | 0 | 0 | 0
C[C@@H]1CN([C@@H](C)CO)S(=O)(=O)c2ccc(C#C[C@@H](C)O)cc2O[C@@H]1CN(C)Cc1ccccc1 | 14 | 6 | 2 | -1 | 0 | -7
O=C(Nc1ccccc1F)N1CC(=O)N2[C@H](CO)[C@@H](c3ccc(-c4ccccc4)cc3)[C@H]2C1 | 1 | . | . | 0 | . | 43*
CO[C@@H]1CN(C)C(=O)c2cc(NS(C)(=O)=O)ccc2OC[C@H](C)N(C(=O)C2CCCCC2)C[C@@H]1C | -2 | -6 | -11 | 0 | 0 | 16
Cn1c(CN2CCN(C(=O)c3ccccc3)CC2)nc2cc([N+](=O)[O-])ccc21 | -4 | . | . | 0 | 0 | -7
Cc1cc(NC(=O)NCc2ccccc2)c(=O)n(Cc2ccc(F)cc2)c1 | -4 | 48* | 2 | 0 | 0 | -3
SMILES | SIRT5 block | ARNT-TACC3 inh | FN deposit inh | XiGFP reactiv | FGF22 binding | DENV2 CPE rescue
CO[C@H]1CN(C)C(=O)c2cc(NS(=O)(=O)c3cccc(F)c3)ccc2OC[C@H](C)N(Cc2cc(F)ccc2F)C[C@@H]1C | 16* | -4 | . | 0 | 0 | -9
Cc1ccc(S(=O)(=O)N2[C@@H](c3ccc(C(C)(C)C)cc3)C(C(=O)O)=CC[C@H]2c2ccc(Cl)c(Cl)c2)cc1 | 16* | -2 | . | 0 | 0 | -5
CC(C)NC(=O)Nc1ccc2c(c1)C(=O)N([C@@H](C)CO)C[C@@H](C)[C@H](CN(C)C(=O)CCCN(C)C)OCCCC[C@@H](C)O2 | . | . | -1 | 0 | . | .
CCC(=O)N[C@H]1C[C@@H]2O[C@@H](CO)CC[C@@H]2O[C@@H]1CCc1ccc(C#CCc2ccccc2)cc1 | 0 | . | . | . | . | 13
N#Cc1c(SCC(N)=O)nc2c(c1-c1ccncc1)CCCC2 | 0 | -10 | 8 | 0 | 0 | 2
C[C@@H]1CN([C@@H](C)CO)C(=O)c2cc(NC(=O)Nc3ccc(F)cc3)ccc2O[C@@H](C)CCCCO[C@H]1CN(C)S(=O)(=O)c1ccccc1 | 3 | . | . | 0 | 1 | 124*
Cc1ccccc1-c1ccc([C@@H]2[C@@H](CO)N3C(=O)CN(C(=O)c4cccnc4)C[C@@H]23)cc1 | . | . | . | 0 | . | .
C[C@H]1CN([C@@H](C)CO)S(=O)(=O)c2ccc(-c3ccc(C#N)cc3)cc2O[C@@H]1CN(C)Cc1cccc(F)c1 | 16* | 9 | . | -1 | 0 | 0
C[C@H](O)C#Cc1ccc2c(c1)O[C@H](CN(C)Cc1ccc(-c3ccccc3)cc1)[C@H](C)CN([C@H](C)CO)S2(=O)=O | 32* | 22 | . | 0 | 0 | -2
C[C@@H]1CN([C@@H](C)CO)C(=O)c2cc(NS(=O)(=O)c3ccc(Cl)cc3)ccc2O[C@@H](C)CCCCO[C@@H]1CN(C)Cc1ccccc1 | 18* | -1 | 0 | 0 | . | -6

Screens from PubChem.
